Assay outcomes deposited in PubChem by several laboratories.
This is a sample that favours compounds with a hit; in the whole collection about 5.4% have one here.
aSyn UTR inh: MLPCN primary screen, SNCA 5' untranslated region; 300,000 compounds, 0.82% hits; alpha-synuclein 5'UTR reporter, inhibitor activity; inhibition, % (tested at 7.5 µM); AID 1813, 2009; in the data active = inhibition above about 60%; inconclusive = no clear call, values can overlap the other calls;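 note: H4 neuroglioblastoma cells stably carrying SNCA 5'UTR luciferase fusion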
T cruzi inh: inhibitors of intracellular T. cruzi growth, primary screen, luminescence, NIH3T3 host cells; T. cruzi beta-gal in NIH3T3, 90 h; inhibition, % (no concentration beside the values); 300,000 compounds, 1.4% hits; AID 1885, 2009;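 active = mean inhibition across valid replicates above about 55%, limit read from the data; inconclusive = mean below that limit but half or more replicates reach it; inactive = mean below it, under half of replicates reach it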;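 note: signal also drops with host cell toxicity which is not excluded here; higher percent means less beta-gal luminescence so fewer parasites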
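System: NIH/3T3 fibroblasts plus reporter T. cruzi. Medium: DMEM plus 2% FBS. Probe or stimulus: 5000 reporter trypomastigotes per well. Compound: single 50 nL compound addition per well in DMSO. Incubation: co-culture of at least 90 h after 3 h attachment. Detection: GalScreen β-gal luminescence, detergent lysis, 60 min. Evaluation: parasite load inhibition, %.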
SKKanGAS inh: S. pyogenes SKKanGAS growth inhibitors in kanamycin, primary screen, streptokinase expression inhibitor project, SKKanGAS strain, BacTiter-Glo luminescence; AID 1662, 2009; 300,000 compounds, 1.3% hits; inhibition, % at 7.5 µM; 6 h;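 active = mean replicate score, as percent of positive control median, at least 50; inconclusive = mean below 50 but one replicate at or above 50; inactive = mean and every replicate below 50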;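 note: strain carries kanamycin resistance gene driven by streptokinase promoter and grows in 40 µg/ml kanamycin; loss of luminescence reflects streptokinase promoter inhibition or plain growth inhibition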
Mdm2 MdmX PPI: inhibitors of human Mdm2-MdmX association, primary screen, cell-based, luminescence, split luciferase, SaOS-2, uHTS; Protein Mdm4 (Homo sapiens) + E3 ubiquitin-protein ligase Mdm2 (Homo sapiens), …; SaOS-2 split-luciferase Mdm2/MdmX complementation; inhibition, % at 8 µM; 330,000 compounds, 3% hits; AID 485346, 2010;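 active = inhibition of at least 50% at 8 µM in the primary screen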
Target sequence (O15151 whole entry, looked up): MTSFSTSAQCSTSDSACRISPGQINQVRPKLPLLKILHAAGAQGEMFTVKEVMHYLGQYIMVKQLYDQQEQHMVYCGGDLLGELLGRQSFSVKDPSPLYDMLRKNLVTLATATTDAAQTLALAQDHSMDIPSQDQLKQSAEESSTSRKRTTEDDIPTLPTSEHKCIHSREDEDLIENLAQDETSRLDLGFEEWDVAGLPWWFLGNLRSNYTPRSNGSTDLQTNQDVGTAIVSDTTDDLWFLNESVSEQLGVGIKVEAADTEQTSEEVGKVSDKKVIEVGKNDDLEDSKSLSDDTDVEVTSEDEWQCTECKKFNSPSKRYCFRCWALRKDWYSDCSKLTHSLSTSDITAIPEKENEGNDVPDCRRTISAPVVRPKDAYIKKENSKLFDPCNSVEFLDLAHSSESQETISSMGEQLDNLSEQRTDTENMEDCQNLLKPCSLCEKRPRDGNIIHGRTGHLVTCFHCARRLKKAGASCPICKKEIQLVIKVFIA
Target sequence (Q00987 whole entry, looked up): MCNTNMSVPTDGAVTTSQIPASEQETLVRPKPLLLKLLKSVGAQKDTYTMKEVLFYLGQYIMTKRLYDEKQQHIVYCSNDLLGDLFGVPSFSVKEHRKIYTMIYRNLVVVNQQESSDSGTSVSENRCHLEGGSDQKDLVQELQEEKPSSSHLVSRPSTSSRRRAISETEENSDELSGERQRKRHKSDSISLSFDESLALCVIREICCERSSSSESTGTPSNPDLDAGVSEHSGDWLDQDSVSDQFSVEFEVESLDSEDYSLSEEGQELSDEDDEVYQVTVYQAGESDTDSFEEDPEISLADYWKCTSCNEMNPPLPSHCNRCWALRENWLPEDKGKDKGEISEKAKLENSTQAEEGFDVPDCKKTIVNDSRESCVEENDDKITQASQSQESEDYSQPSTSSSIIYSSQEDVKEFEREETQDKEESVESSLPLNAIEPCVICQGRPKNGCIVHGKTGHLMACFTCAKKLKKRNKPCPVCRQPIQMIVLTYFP
CSC inhib: cancer stem cell viability inhibitors, primary screen, luminescence | inhibition, % at 7.5 µM | 300,000 compounds, 1.1% hits | AID 2717, 2010 | cancer stem cell-like cells viability; in the data active = inhibition above about 75%; inconclusive = no clear call, values can overlap the other calls; tested in HMLE shEcad cells
Numbers stand for hits.

Results for COc1ccc(-c2nc(-c3cccs3)c(-c3cccs3)[nH]2)cc1OC ?
aSyn UTR inh: inactive; T cruzi inh: inactive; SKKanGAS inh: 67.6; Mdm2 MdmX PPI: inactive; CSC inhib: inactive

How did Cc1ccc(/C=N\NC(=O)c2ccc(Cn3cc(Br)c([N+](=O)[O-])n3)o2)o1 do in these assays?
aSyn UTR inh: inactive; T cruzi inh: 73.7; SKKanGAS inh: inactive; Mdm2 MdmX PPI: inactive; CSC inhib: inactive

Results for COc1ccc2c3c([nH]c2c1)[C@H]1C[C@H]2[C@H](C[C@@H](O)[C@H](OC)[C@H]2C(=O)O)CN1CC3 ?
Mdm2 MdmX PPI: inactive; CSC inhib: inactive

What do the screens show for `Cc1ccc2c(c1)C1CN(C)CCC1N2C(=O)c1ccc(Cl)c(S(=O)(=O)N2CCOCC2)c1` (centres undefined)?
aSyn UTR inh: inactive; T cruzi inh: 60; SKKanGAS inh: inactive; Mdm2 MdmX PPI: inactive; CSC inhib: inactive

What do the screens show for `CCN(CC)c1ccc(/C=N\N2CCN(Cc3ccc(C)cc3)CC2)cc1`?
aSyn UTR inh: inactive; T cruzi inh: inactive; SKKanGAS inh: inactive; Mdm2 MdmX PPI: inactive; CSC inhib: inactive

What do the screens show for `O=C(CNc1ccc2c(c1)OCO2)N/N=C\c1cn(Cc2ccccc2)c2ccccc12`?
aSyn UTR inh: 81.2; T cruzi inh: inactive; SKKanGAS inh: inactive; Mdm2 MdmX PPI: inactive; CSC inhib: inactive

Results for CCOC(=O)/C(C#N)=C/c1cc(C)n(-c2ccc(C)cc2)c1C ?
aSyn UTR inh: inactive; T cruzi inh: inactive; SKKanGAS inh: inactive; Mdm2 MdmX PPI: inactive; CSC inhib: inactive

What do the screens show for `Cc1ccc(/C=C/C(=O)O)cc1S(=O)(=O)N1CCCCC1`?
aSyn UTR inh: inactive; T cruzi inh: inactive; SKKanGAS inh: inactive; Mdm2 MdmX PPI: inactive; CSC inhib: inactive

Results for CN1CCN(C(CNC(=O)C(=O)Nc2ccc3c(c2)OCCO3)c2ccc(F)cc2)CC1 (centres undefined) ?
aSyn UTR inh: inactive; T cruzi inh: 62; SKKanGAS inh: inactive; Mdm2 MdmX PPI: inactive; CSC inhib: inactive

How did COc1ccccc1C(=O)Nc1ccc(OCC(=O)N2CC(C)CC(C)C2)cc1 (centres undefined) do in these assays?
Mdm2 MdmX PPI: inactive

Results for O=C(Cn1c(C(=O)N2CCN(C3CCCCC3)CC2)cc2sccc21)c1ccccc1 ?
aSyn UTR inh: inactive; T cruzi inh: 76; SKKanGAS inh: inactive; Mdm2 MdmX PPI: inactive; CSC inhib: inactive

What do the screens show for `Cc1c(C(=O)N(CCc2ccccc2)Cc2ccccc2)cccc1[N+](=O)[O-]`?
aSyn UTR inh: inactive; T cruzi inh: inactive; SKKanGAS inh: inactive; Mdm2 MdmX PPI: inactive; CSC inhib: inactive

Results for CNc1cc(C(F)(F)F)nc(-c2ccccn2)n1 ?
aSyn UTR inh: inactive; T cruzi inh: inactive; SKKanGAS inh: inactive; Mdm2 MdmX PPI: inactive; CSC inhib: inactive

How did O=c1c2ccccc2[nH]c(=S)n1CCN1CCCCC1 do in these assays?
aSyn UTR inh: inactive; T cruzi inh: inactive; SKKanGAS inh: inactive; Mdm2 MdmX PPI: inactive; CSC inhib: inactive

Results for CCc1ccc(/C=C2\SC(=S)N(CCC(=O)N3CCN(C)CC3)C2=O)cc1 ?
aSyn UTR inh: inactive; T cruzi inh: inactive; SKKanGAS inh: inactive; Mdm2 MdmX PPI: inactive; CSC inhib: inactive

Results for CCc1ccc(-c2cc(C(=O)N3N=C(C(F)F)CC3(O)C(F)F)c3ccccc3n2)cc1 (centres undefined) ?
aSyn UTR inh: inactive; T cruzi inh: 59; SKKanGAS inh: inactive; Mdm2 MdmX PPI: inactive; CSC inhib: 89

How did Cc1nc(N(C)Cc2ccccc2)c2nnn(Cc3ccccc3)c2n1 do in these assays?
aSyn UTR inh: inactive; T cruzi inh: inactive; SKKanGAS inh: inactive; Mdm2 MdmX PPI: inactive; CSC inhib: inactive

Results for O=C(NC1CCCCC1)C(c1cccnc1)N(C(=O)CCl)c1ccc(F)cc1 (centres undefined) ?
aSyn UTR inh: inactive; T cruzi inh: inactive; SKKanGAS inh: inactive; CSC inhib: 99

Results for CCOC(=O)C1=C(c2ccccc2)NC(SCC(=O)Nc2cccc(C)c2)=C(C#N)C1c1ccco1 (centres undefined) ?
aSyn UTR inh: inactive; T cruzi inh: inactive; SKKanGAS inh: inactive; Mdm2 MdmX PPI: inactive; CSC inhib: inactive

Results for O=[N+]([O-])c1ccc(C(=Nc2cccc3ccccc23)N2CCOCC2)cc1 ?
aSyn UTR inh: inactive; T cruzi inh: inactive; SKKanGAS inh: inactive; Mdm2 MdmX PPI: inactive; CSC inhib: inactive

Results for COc1cc(C(=O)N2CCN(c3cc(Cl)ccc3Cl)CC2)cc(OC)c1OC ?
aSyn UTR inh: 89; T cruzi inh: inactive; SKKanGAS inh: inactive; Mdm2 MdmX PPI: inactive; CSC inhib: inactive

How did COC(=O)c1ccc(NC(=O)c2sc3nc(-c4ccccc4)cn3c2C)cc1 do in these assays?
aSyn UTR inh: inactive; T cruzi inh: inactive; SKKanGAS inh: 71; Mdm2 MdmX PPI: inactive; CSC inhib: inactive

How did Cc1sc2nc(SCc3ccc(C(=O)O)cc3)n(Cc3ccco3)c(=O)c2c1C do in these assays?
aSyn UTR inh: inactive; T cruzi inh: 60.5; SKKanGAS inh: inactive; Mdm2 MdmX PPI: inactive; CSC inhib: inactive

Results for CCOc1cc(C(=O)N/N=C\c2cn(CC)nc2C)cc(OCC)c1OCC ?
aSyn UTR inh: inactive; T cruzi inh: inactive; SKKanGAS inh: inactive; Mdm2 MdmX PPI: inactive; CSC inhib: inactive

What do the screens show for `Cn1c(=O)c2c(nc(NCCCN3CCOCC3)n2Cc2ccc(Cl)cc2)n(C)c1=O`?
aSyn UTR inh: inactive; T cruzi inh: inactive; SKKanGAS inh: inactive; Mdm2 MdmX PPI: inactive; CSC inhib: inactive

How did COc1ccc(C2CC(c3c(O)cc(C)oc3=O)=NCCS2)c(OC)c1 (centres undefined) do in these assays?
Mdm2 MdmX PPI: inactive; CSC inhib: 80.5

How did CCCCNc1c(-c2ccc(OC)c(SC(C)CC)c2)nc2cc(C)ccn12 (centres undefined) do in these assays?
Mdm2 MdmX PPI: inactive

Results for Oc1c(Cl)cc(Cl)cc1/C=C/c1ccc2cccc(O)c2n1 ?
aSyn UTR inh: inactive; T cruzi inh: inactive; SKKanGAS inh: 102; Mdm2 MdmX PPI: inactive; CSC inhib: inactive

Results for COc1c(N2CCNC(C)C2)c(F)cc2c(=O)c(C(=O)O)cn(C3CC3)c12 (centres undefined) ?
aSyn UTR inh: inactive; T cruzi inh: inactive; SKKanGAS inh: 105; Mdm2 MdmX PPI: inactive; CSC inhib: inactive

Results for CCOC(=O)/C(=N\Nc1ccc(OC)cc1)c1csc(Nc2ccccc2)n1 ?
aSyn UTR inh: inactive; T cruzi inh: 81.2; SKKanGAS inh: 60.0; Mdm2 MdmX PPI: inactive; CSC inhib: 104.2

What do the screens show for `CCN(CC(=O)NCc1ccc(Cl)cc1)C(=O)c1cc2ccccc2o1`?
aSyn UTR inh: inactive; T cruzi inh: inactive; SKKanGAS inh: inactive; Mdm2 MdmX PPI: inactive; CSC inhib: inactive

Results for Cn1c(SCC(=O)N/N=C/c2ccc([N+](=O)[O-])s2)nnc1-c1ccccc1 ?
aSyn UTR inh: inactive; T cruzi inh: 58; SKKanGAS inh: inactive; Mdm2 MdmX PPI: inactive; CSC inhib: inactive
